Test results: ChEMBL document CHEMBL1142431, “Benzodioxoles: novel cannabinoid-1 receptor inverse agonists for the treatment of obesity” (J Med Chem, 2008)
The source made the active and inactive calls. The rule behind the calls is not given here.

Columns and labels:
[1] = Selectivity for human CB1 receptor over chloride channel
[2] = organism: Homo sapiens; assay: Selectivity for human CB1 receptor over human dopamine D1 receptor
[3] = organism: Homo sapiens; assay: Selectivity for human CB1 receptor over human estrogen receptor
[4] = organism: Homo sapiens; assay: Selectivity for human CB1 receptor over human MC4 receptor
[5] = Aqueous solubility at pH 6.5 by lyophilisation solubility assay; type: physicochemical
Outline: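 Duplicate samples from 10 mM DMSO stock; DMSO evaporated 1 h, residue taken up in 50 mM phosphate buffer pH 6.5, stirred 1 h, shaken 2 h, left overnight. Filtrate and 1/10 dilution read by direct UV or HPLC-UV against four-point calibration; range for MW 500 0-666 µg/mL; >80% dissolved reported as greater-than.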

[6] = organism: Homo sapiens; assay: Selectivity for human CB1 receptor over human ORL1 receptor
[7] = Selectivity for human CB1 receptor over NMDA receptor
[8] = organism: Homo sapiens; assay: Selectivity for human CB1 receptor over human dopamine D4.4 receptor
[9] = tested on: Rattus norvegicus; assay: Reduction in progression of body weight in diet-induced obesity Sprague-Dawley rat model at 3 mg/kg, po for 16 days; type: functional, organism-based; set-up: dose 3 mg/kg
Outline: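 Obese Sprague-Dawley rats (HFD 10 weeks from 3 weeks old, selected as >2 SD above chow controls), n = 9 per group, gavage-adapted 3 days, then dosed daily by gavage at 5:00 p.m. for 16 days in water with 7.5% gelatine and 0.62% NaCl, 2 mL/kg; body weight and food intake recorded daily.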

[10] = organism: Homo sapiens; assay: Selectivity for human CB1 receptor over human LTD4 receptor
[11] = Selectivity for human CB1 receptor over BZD receptor
[12] = organism: Homo sapiens; assay: Selectivity for human CB1 receptor over human AT2 receptor
[13] = tested on: Liver microsomes; assay: Clearance in human liver microsomes; type: ADME, Microsome; settings: microsomes
Outline: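 Test compound at 2 µM incubated with liver microsomes (0.5 mg protein/mL) in 50 mM potassium phosphate pH 7.4 at 37 °C. Reaction started with an NADPH-generating system (glucose-6-phosphate 3.2 mM, NADP 2.6 mM, MgCl2 6.5 mM). Six samples over 30 min, quenched in methanol with internal standard, then LC-MS/MS for substrate depletion. CLint taken from the first-order decay, normalized to protein.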

[14] = target: Cannabinoid receptor 1 (Homo sapiens, UniProt P21554); assay: Activity at human CB1R expressed in HEK293 cells assessed as intracellular cAMP level; type: functional, cell-based
Cannabinoid receptor 1, sequence (P21554 whole entry): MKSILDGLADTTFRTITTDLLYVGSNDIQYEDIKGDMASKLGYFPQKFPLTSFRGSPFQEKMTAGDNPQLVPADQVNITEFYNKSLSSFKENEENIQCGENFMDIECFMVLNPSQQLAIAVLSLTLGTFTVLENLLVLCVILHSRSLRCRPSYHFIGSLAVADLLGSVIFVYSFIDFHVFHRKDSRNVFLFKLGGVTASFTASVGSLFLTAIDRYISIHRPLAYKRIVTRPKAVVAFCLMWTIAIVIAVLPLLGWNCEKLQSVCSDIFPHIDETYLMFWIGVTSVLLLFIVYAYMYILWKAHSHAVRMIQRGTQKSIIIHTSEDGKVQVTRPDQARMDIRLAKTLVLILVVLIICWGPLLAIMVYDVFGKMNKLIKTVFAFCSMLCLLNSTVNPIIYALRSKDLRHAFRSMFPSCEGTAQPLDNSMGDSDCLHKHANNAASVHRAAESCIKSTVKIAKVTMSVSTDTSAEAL

[15] = Permeability from apical to basolateral side of human Caco-2 cell membrane; type: ADME, cell-based; settings: read-out: permeability
[16] = organism: Homo sapiens; assay: Selectivity for human CB1 receptor over human bradykinin B1 receptor
[17] = organism: Homo sapiens; assay: Selectivity for human CB1 receptor over human CB2 receptor

`O=C(c1cc2c(cc1F)O[C@](c1ccc(F)cc1)(c1ccc(Cl)cc1Cl)O2)N1CCOCC1` showed a Selectivity ratio [1] of 300, a Selectivity ratio [2] of 300 and a Selectivity ratio [3] of 300. The Selectivity ratio [4] was 300, the solubility [5] was < 1 µg/mL and the Selectivity ratio [6] was 300. For the same compound, the Selectivity ratio [7] was 300, the Selectivity ratio [8] was 300 and the Activity [9] was “Active”. The Selectivity ratio [10] was 300, the Selectivity ratio [11] was 300 and the Selectivity ratio [12] was 300. For the same compound, the clearance [13] was 11 µL/min/mg, the EC50 [14] was 8 nM and the Papp A→B [15] was 10.6 ×10⁻⁶ cm/s. For the same compound, the Selectivity ratio [16] was 300 and the Selectivity ratio [17] was > 1000.
